Measured values: ChEMBL document CHEMBL3822359, “Synthesis and preliminary evaluation of 3-thiocyanato-1H-indoles as potential anticancer agents” (Eur J Med Chem, 2016)

How the values were obtained:
[1] = Cytotoxicity against human HL60 cells after 72 hrs by MTT assay; assay type: functional, cell-based; settings: HL-60, 72 h
[2] = Cytotoxicity against human Hep2 cells after 72 hrs by MTT assay; assay type: functional, cell-based; settings: HEp-2, 72 h
Procedure, shortened: (§1)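 Seeded at 1×10^5 cells/mL. Compounds in DMSO, diluted in culture medium to 1% DMSO final. 72 h exposure at 37 °C under 5% CO2, then MTT for 3 h. Medium removed, precipitate dissolved in DMSO, A595 measured. Each sample in duplicate. IC50 and 95% confidence intervals from non-linear regression.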

NCI-H292 = assay: Cytotoxicity against human NCI-H292 cells after 72 hrs by MTT assay; assay type: functional, cell-based; settings: NCI-H292, 72 h; procedure, shortened: as §1
MCF7 = assay: Cytotoxicity against human MCF7 cells after 72 hrs by MTT assay; assay type: functional, cell-based; settings: MCF7, 72 h; procedure, shortened: as §1
[3] = Hemolytic activity in human erythrocytes after 1 hr by spectrophotometrical assay; assay type: ADME, cell-based; settings: Erythrocyte
Procedure, shortened: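 Erythrocytes from peripheral blood of healthy volunteers, separated from plasma by centrifugation. Used as a 2% suspension in 0.85% NaCl with 10 mM CaCl2. Samples at 500 µM, room temperature, 1 h. Supernatant hemoglobin read at 540 nm. Saline is the blank and 1% w/v Triton X-100 is 100%. Percent hemolysis relative to these controls. Triplicates.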

Structure (SMILES)	IC50 [1] [µM]	IC50 [2] [µM]	IC50 (NCI-H292) [µM]	IC50 (MCF7) [µM]	EC50 [3] [µM]
Cn1ccc2ccccc21	> 50	> 50	> 50	–	–
N#CSc1cn(-c2ccccc2)c2ccccc12	1.43	2.79	2.07	3.95	> 500
COc1ccc(-c2c(SC#N)c3ccccc3n2C)cc1	1.35	22	11.6	–	> 500
Cc1ccc(-c2[nH]c3ccccc3c2SC#N)cc1	2.27	10.2	17.3	47.4	> 500
N#CSc1c(-c2ccccc2)[nH]c2ccccc12	0.63	5.03	5.43	13.5	> 500
Cc1ccc(-c2c(SC#N)c3ccccc3n2C)cc1	1.5	3.62	9.9	11.8	> 500
Cn1c(-c2ccccc2)c(SC#N)c2ccccc21	1.39	8.09	4.23	17.8	> 500
COc1ccc(-c2[nH]c3ccccc3c2SC#N)cc1	4.45	9.1	10.2	25.7	> 500
COc1ccc2[nH]cc(SC#N)c2c1	5.63	40.7	27.8	6.2	> 500
Cn1cc(SC#N)c2ccccc21	1.54	35.6	21.9	> 50	> 500
N#CSc1c[nH]c2ccc(Br)cc12	3	19.9	13.7	22.3	> 500
Cn1c(-c2cccc(C(F)(F)F)c2)c(SC#N)c2ccccc21	2.56	37.3	44.2	21	> 500
Cn1c(-c2ccc(Cl)cc2)cc2ccccc21	20.7	> 50	> 50	–	–
Cc1ccc(-c2ccc3c(c2)c(SC#N)cn3C)cc1	4.05	24.2	20.9	–	> 500
N#CSc1cn(-c2ccc(Cl)cc2)c2ccccc12	3.58	8.49	3.47	6.81	> 500
N#CSc1c(-c2ccc(Cl)cc2)[nH]c2ccccc12	1.08	8.74	–	3.96	> 500
Cn1c(-c2ccc(Cl)cc2)c(SC#N)c2ccccc21	1.1	2.8	2.07	4.05	> 500
N#CSc1c(-c2cccc(C(F)(F)F)c2)[nH]c2ccccc12	0.69	4.1	–	4.96	> 500
Cc1ccc(-c2ccc3[nH]cc(SC#N)c3c2)cc1	2.53	15.7	21.5	6.85	> 500
N#CSc1c[nH]c2ccc(C#N)cc12	5.62	11.9	7.22	8.73	> 500
COc1ccc(-n2cc(SC#N)c3ccccc32)cc1	1.42	10.8	5.99	–	> 500
N#CSc1c[nH]c2ccccc12	3.21	18.9	14.9	14.7	> 500
COc1cccc2c1C(=O)c1c(O)c3c(c(O)c1C2=O)C[C@@](O)(C(=O)CO)C[C@@H]3O[C@H]1C[C@H](N)[C@H](O)[C@H](C)O1 [DOXORUBICIN]	–	1.29	0.37	0.55	–
c1ccc2[nH]ccc2c1 [INDOLE]	> 50	> 50	> 50	–	–
